According to ChEMBL document CHEMBL1275475, “Potent in vitro activity of tomopenem (CS-023) against methicillin-resistant Staphylococcus aureus and Pseudomonas aeruginosa” (Antimicrob Agents Chemother, 2008):
Values after ≈ are worked out from the molar mass of the structure shown.

What was measured:
Pseudomonas aeruginosa [1] = assay: Antibacterial activity against Pseudomonas aeruginosa PAO1 by broth microdilution method; format: functional
Method in brief: (§1)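 Standard broth microdilution in cation-adjusted Mueller-Hinton broth (25 mg Ca2+ and 12.5 mg Mg2+ per liter), inoculum 4×10^5 CFU/ml, against P. aeruginosa PAO1 or its laboratory mutants with defined resistance mechanisms. MIC was the lowest concentration completely inhibiting […] growth in wells. Determinations were done in duplicate.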

Pseudomonas aeruginosa [2] = assay: Antibacterial activity against beta-lactamase-overproducing Pseudomonas aeruginosa N043 by broth microdilution method; format: functional; method in brief: as §1
Pseudomonas aeruginosa [3] = assay: Antibacterial activity against OprD-deficient Pseudomonas aeruginosa MR08 by broth microdilution method; format: functional; method in brief: as §1
Pseudomonas aeruginosa [4] = assay: Antibacterial activity against MexA-MexB-OprM-overproducing Pseudomonas aeruginosa OCR1 by broth microdilution method; format: functional; method in brief: as §1
Pseudomonas aeruginosa [5] = assay: Antibacterial activity against beta-lactamase-overproducing and OprD-deficient Pseudomonas aeruginosa N044 by broth microdilution method; format: functional; method in brief: as §1
Pseudomonas aeruginosa [6] = assay: Antibacterial activity against beta-lactamase and MexA-MexB-OprM-overproducing Pseudomonas aeruginosa N045 by broth microdilution method; format: functional
Method in brief: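 Broth microdilution in cation-adjusted Mueller-Hinton broth (25 mg Ca2+ and 12.5 mg Mg2+ per liter), inoculum 4×10^5 CFU/ml. MIC was the lowest concentration completely inhibiting visible growth in wells. European clinical isolates were tested with S. aureus ATCC 29213 and P. aeruginosa ATCC 27853 as quality controls. PAO1-derived mutants were run in duplicate.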

Pseudomonas aeruginosa [7] = assay: Antibacterial activity against MexA-MexB-OprM-overproducing and OprD-deficient Pseudomonas aeruginosa N041 by broth microdilution method; format: functional; method in brief: as §1
Pseudomonas aeruginosa [8] = assay: Antibacterial activity against Pseudomonas aeruginosa COR6 expressing MexC-MexD-OprJ gene by broth microdilution method; format: functional; method in brief: as §1
Pseudomonas aeruginosa [9] = assay: Antibacterial activity against Pseudomonas aeruginosa N091 by broth microdilution method; format: functional; method in brief: as §1
Pseudomonas aeruginosa [10] = assay: Ratio of MIC for Pseudomonas aeruginosa N043 to MIC for Pseudomonas aeruginosa PAO1; format: functional
Method in brief: (§2)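 MICs were measured for PAO1-derived resistance mutants and the parent PAO1 by broth microdilution in cation-adjusted Mueller-Hinton broth (25 mg/liter Ca2+, 12.5 mg/liter Mg2+), inoculum 4×10^5 CFU/ml, in duplicate. MIC was the lowest concentration with complete growth inhibition. The ratio is the mutant MIC divided by the PAO1 MIC.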

Pseudomonas aeruginosa [11] = assay: Ratio of MIC for Pseudomonas aeruginosa MR08 to MIC for Pseudomonas aeruginosa PAO1; format: functional; method in brief: as §2
Pseudomonas aeruginosa [12] = assay: Ratio of MIC for Pseudomonas aeruginosa OCR1 to MIC for Pseudomonas aeruginosa PAO1; format: functional; method in brief: as §2
Pseudomonas aeruginosa [13] = assay: Ratio of MIC for Pseudomonas aeruginosa N044 to MIC for Pseudomonas aeruginosa PAO1; format: functional; method in brief: as §2
Pseudomonas aeruginosa [14] = assay: Ratio of MIC for Pseudomonas aeruginosa N045 to MIC for Pseudomonas aeruginosa PAO1; format: functional; method in brief: as §2
Pseudomonas aeruginosa [15] = assay: Ratio of MIC for Pseudomonas aeruginosa N041 to MIC for Pseudomonas aeruginosa PAO1; format: functional; method in brief: as §2
Pseudomonas aeruginosa [16] = assay: Ratio of MIC for Pseudomonas aeruginosa COR6 to MIC for Pseudomonas aeruginosa PAO1; format: functional; method in brief: as §2
Pseudomonas aeruginosa [17] = assay: Ratio of MIC for Pseudomonas aeruginosa N092 to MIC for Pseudomonas aeruginosa PAO1; format: functional; method in brief: as §2
Pseudomonas aeruginosa [18] = assay: Antibacterial activity against Pseudomonas aeruginosa N092 expressing MexE-MexF-OprN gene and OprD mutant gene and harboring nfxC mutant gene by broth microdilution method

| SMILES | MIC (Pseudomonas aeruginosa [1]) | MIC (Pseudomonas aeruginosa [2]) | MIC (Pseudomonas aeruginosa [3]) | MIC (Pseudomonas aeruginosa [4]) | MIC (Pseudomonas aeruginosa [5]) | MIC (Pseudomonas aeruginosa [6]) | MIC (Pseudomonas aeruginosa [7]) | MIC (Pseudomonas aeruginosa [8]) | MIC (Pseudomonas aeruginosa [9]) | Ratio (Pseudomonas aeruginosa [10]) | Ratio (Pseudomonas aeruginosa [11]) | Ratio (Pseudomonas aeruginosa [12]) | Ratio (Pseudomonas aeruginosa [13]) | Ratio (Pseudomonas aeruginosa [14]) | Ratio (Pseudomonas aeruginosa [15]) | Ratio (Pseudomonas aeruginosa [16]) | Ratio (Pseudomonas aeruginosa [17]) | MIC (Pseudomonas aeruginosa [18]) |
| --- | --- | --- | --- | --- | --- | --- | --- | --- | --- | --- | --- | --- | --- | --- | --- | --- | --- | --- |
| CC(C)(O/N=C(\C(=O)N[C@@H]1C(=O)N2C(C(=O)[O-])=C(C[n+]3ccccc3)CS[C@H]12)c1csc(N)n1)C(=O)O [CEFTAZIDIME] | 2 µg/mL (≈ 3.66 µM) | 128 µg/mL (≈ 234 µM) | 2 µg/mL (≈ 3.66 µM) | 8 µg/mL (≈ 14.6 µM) | 128 µg/mL (≈ 234 µM) | 128 µg/mL (≈ 234 µM) | 8 µg/mL (≈ 14.6 µM) | 1 µg/mL (≈ 1.83 µM) | 2 µg/mL (≈ 3.66 µM) | 64 | 1 | 4 | 64 | 64 | 4 | 0.5 | 0.5 | 1 µg/mL (≈ 1.83 µM) |
| NCC[C@H](O)C(=O)N[C@@H]1C[C@H](N)[C@@H](O[C@H]2O[C@H](CN)[C@@H](O)[C@H](O)[C@H]2O)[C@H](O)[C@H]1O[C@H]1O[C@H](CO)[C@@H](O)[C@H](N)[C@H]1O [AMIKACIN] | 4 µg/mL (≈ 6.83 µM) | 8 µg/mL (≈ 13.7 µM) | 4 µg/mL (≈ 6.83 µM) | 4 µg/mL (≈ 6.83 µM) | 8 µg/mL (≈ 13.7 µM) | 8 µg/mL (≈ 13.7 µM) | 4 µg/mL (≈ 6.83 µM) | 0.5 µg/mL (≈ 0.854 µM) | 4 µg/mL (≈ 6.83 µM) | 2 | 1 | 1 | 2 | 2 | 1 | 0.125 | 0.5 | 2 µg/mL (≈ 3.42 µM) |
| C[C@H]1COc2c(N3CCN(C)CC3)c(F)cc3c(=O)c(C(=O)O)cn1c23.C[C@H]1COc2c(N3CCN(C)CC3)c(F)cc3c(=O)c(C(=O)O)cn1c23.O [LEVOFLOXACIN] | 0.5 µg/mL | 0.25 µg/mL | 0.5 µg/mL | – | 0.25 µg/mL | – | – | 8 µg/mL | 0.5 µg/mL | – | – | – | – | – | – | – | – | 8 µg/mL |
